Assay results: ChEMBL document CHEMBL1134437, “Synthesis and biological evaluation of novel pyrazoles and indazoles as activators of the nitric oxide receptor, soluble guanylate cyclase” (J Med Chem, 2001)

Key:
Homo sapiens [1] = species: Homo sapiens; experiment: Percent inhibition of collagen-induced platelet aggregation at 100 uM concentration; type: functional
[2] = (§1) Bovine sGC stimulation measured as relative enzyme activity (percentage of DEA/NO response for the compound to compound 3); type: functional
Method in brief: (§2)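 Baculovirus-expressed bovine sGC from Sf21 cells, partially purified on Mono-Q. Compound at 1 µM single concentration in Tris buffer pH 7.4 with 5 mM MgCl2, IBMX and GTP; sGC submaximally stimulated with 300 nM DEA/NO, 10 min at room temperature. cGMP by competitive enzyme immunoassay, duplicate, at least n = 2; expressed as % of DEA/NO response, then ratio to benzydamine.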

Homo sapiens [3] = species: Homo sapiens; experiment: Percent inhibition of collagen-induced platelet aggregation by 50% at a concentration of 100 uM; type: functional
Homo sapiens [4] = species: Homo sapiens; experiment: Concentration required to inhibit collagen-induced platelet aggregation by 50%; type: functional
Method in brief: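 Washed human platelets, prepared from citrated blood with PGI2 and normalized to 250 000 cells/µL in calcium-free Tyrode's buffer pH 7.4. Compound (DMSO ≤0.1% final) added 1 min before an EC50 dose of collagen. Light-transmittance aggregometry at 37 °C, response read 3 min after collagen and normalized to collagen control. IC50 from dose-response curves, mean ± SEM, at least 2 experiments.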

[5] = Activation of bovine sGC Enzyme (soluble Guanylate Cyclase) in Sf21 cells infected with baculo virus in the presence of 30 nM of PAPA/NO; type: cell-based
Method in brief: (§3)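 Bovine sGC expressed in Sf21 cells (baculovirus, 2.5 µg/mL hemin, 27 °C, 48 h), partially purified by Mono-Q anion exchange. Reaction in Tris buffer pH 7.4 with 5 mM MgCl2, 120 µg/mL enzyme, IBMX and GTP, stimulated by 30 nM PAPA/NO, room temperature, 10 min. cGMP read by competitive enzyme immunoassay. EC50 from nonlinear regression, mean ± SEM of at least 3 independent experiments.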

[6] = (§4) Compound was evaluated for pharmacokinetic parameter was determined after oral dosing of 2 mg/kg in rat; type: ADME, organism-based; parameters: dose 2 mg/kg, route oral; conditions: in vivo
Method in brief: (§5)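 Male Sprague-Dawley rats, cassette-dosed at 2 mg/kg in PBS orally (iv arm also run). Serum extracted into diethyl ether and analysed by reversed-phase C18 HPLC.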

Rattus norvegicus [7] = experiment: as §4; type: ADME, organism-based; parameters: dose 2 mg/kg, route oral; conditions: in vivo; method in brief: as §5
[8] = Bioavailability in rat after (dose 2 mg/kg p.o.); type: ADME, organism-based; conditions: in vivo, po; method in brief: as §5
Homo sapiens [9] = species: Homo sapiens; experiment: Percent inhibition of collagen-induced platelet aggregation at 50 uM concentration; type: functional
[10] = as §1; method in brief: as §2
Rattus norvegicus [11] = experiment: Area under curve (AUC) was determined after oral dosing of 5 mg/kg in rat; type: ADME, organism-based; parameters: dose 5 mg/kg, route oral; conditions: in vivo
Method in brief: (§6)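 Male Sprague-Dawley rats given 5 mg/kg in PBS orally (iv arm also run). Blood taken predose and at 0.5, 1, 2, 3, 4, 6, 10 and 24 h after oral dosing. Serum extracted into diethyl ether and analysed by reversed-phase C18 HPLC.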

[12] = Activation of sGC Enzyme (soluble Guanylate Cyclase) in Sf21 cells infected with baculo virus in the presence of 30 nM of PAPA/NO; type: functional, cell-based; method in brief: as §3
[13] = Cmax was determined after oral dosing of 5 mg/kg in rat; type: ADME, organism-based; parameters: dose 5 mg/kg, route oral; conditions: in vivo; method in brief: as §6
[14] = Bioavailability in rat after (dose 5 mg/kg p.o.); type: ADME, organism-based; conditions: in vivo, po; method in brief: as §6

Row | Compound | REA [2] | further results
1 | CCN(CC)CCCOc1cc(-c2ccccc2)[nH]n1 | 0.42 | 
2 | c1ccc(-c2cc(OCCCN3CCCC3)n[nH]2)cc1 | 0.85 | 
3 | CN(C)CCCOc1nn(C(=O)c2ccccc2)c2ccccc12 | 1.04 | IC50 (Homo sapiens [4]): 8.57 µM
4 | CN(C)CCCOc1nn(-c2ccccc2)c2ccccc12 | 1.16 | Cmax [6]: 3.2 ng/mL; AUC (Rattus norvegicus [7]): 7.9 ng·h/mL; bioavailability [8]: 2%; IC50 (Homo sapiens [4]): 2.46 µM
5 | CN(C)CCCOc1[nH]nc2ccccc12 |  | inhibition at 50 µM (Homo sapiens [9]): 50%; REA [10]: 1.93
6 | CN(C)CCCOc1cc(-c2ccncc2)[nH]n1 | 1.15 | inhibition at 100 µM (Homo sapiens [1]): 0%
7 | CN(C)CCCOc1cc(C(F)(F)F)[nH]n1 | 1.13 | inhibition at 100 µM (Homo sapiens [1]): 8%
8 | CN1CCCC(COc2cc(-c3ccccc3)[nH]n2)C1 (centres undefined) | 0.61 | 
9 | COc1cc(-c2cc(OCCCN(C)C)[nH]n2)cc(OC)c1OC | 1.1 | IC50 (Homo sapiens [4]): 41.1 µM
10 | CN(C)CCCOc1nn(CCCN(C)C)c2ccccc12 | 0.79 | 
11 | Nc1ncccc1COc1cc(-c2ccccc2)[nH]n1 | 0.69 | 
12 | OCc1ccc(-c2nn(Cc3ccccc3)c3ccccc23)o1 |  | EC50 [12]: 4.11 µM
13 | Nc1cc(COc2cc(-c3ccccc3)[nH]n2)ccn1 | 0.53 | 
14 | CN(C)CCCOc1nn(S(C)(=O)=O)c2ccccc12 | 1.07 | IC50 (Homo sapiens [4]): 21.6 µM
15 | NCCCOc1nn(Cc2ccccc2)c2ccccc12 | 0.48 | 
16 | CN(C)CCCCc1cc(-c2ccccc2)[nH]n1 | 0.68 | 
17 | CN(C)CCCOc1cc(-c2ccoc2)[nH]n1 | 1.31 | IC50 (Homo sapiens [4]): 99 µM
18 | CN(C)CCCNc1cc(-c2ccccc2)[nH]n1 | 0.66 | 
19 | CC(COc1nn(Cc2ccccc2)c2ccccc12)CN(C)C (centres undefined) | 0.62 | IC50 (Homo sapiens [4]): 4.18 µM
20 | CC(C)n1nc(OCCCN(C)C)c2ccccc21 | 0.66 | 

The next lines start with results.

Row | REA [2] | Compound | further results
21 | 0.84 | CN(C)CCCOc1cc(C(=O)N2CCOCC2)n(Cc2ccccc2)n1 | inhibition at 100 µM (Homo sapiens [1]): 90%
22 | 0.71 | CN(C)CCCOc1ccn(-c2ccccc2)n1 | inhibition at 100 µM (Homo sapiens [3]): 3%
23 | 1.54 | CN(C)CCCOc1cc(Cc2ccccc2)n[nH]1 | IC50 (Homo sapiens [4]): 49.2 µM; EC50 [5]: 0.165 µM
24 | 0.73 | CN(C)CCCOc1ccn(Cc2ccccc2)n1 | 
25 | 1.1 | COc1ccc(NC(=O)c2cc(OCCCN(C)C)nn2Cc2ccccc2)cc1 | AUC (Rattus norvegicus [11]): 61.1 ng·h/mL; EC50 [5]: 5.49 µM
26 | 1.01 | CN(C)CCCOc1cc(C(=O)O)n(Cc2ccccc2)n1 | 
27 | 1.22 | CCCN(CCC)C(=O)c1cc(OCCCN(C)C)nn1Cc1ccccc1 | inhibition at 100 µM (Homo sapiens [1]): 35%
28 | 0.82 | CC(=O)n1nc(OCCCN(C)C)c2ccccc21 | 
29 | 0.78 | CN(C)CCCOc1nn(C(=O)N(C)C)c2ccccc12 | 
30 | 0.79 | CN(C)CCCCOc1nn(Cc2ccccc2)c2ccccc12 | IC50 (Homo sapiens [4]): 7.62 µM
31 | 0.72 | CN(C)CCCOc1cc(-c2ccccc2)nn1Cc1ccccc1 | 
32 | 1 | CN(C)CCCOc1nn(Cc2ccccc2)c2ccccc12 [BENZYDAMINE] | IC50 (Homo sapiens [4]): 6.67 µM; EC50 [5]: 1.02 µM
33 | 0.95 | CNC(=O)c1cc(OCCCN(C)C)nn1Cc1ccccc1 | 
34 | 1.22 | CN(C)CCCOc1cc(C(=O)NCc2ccccc2)n(Cc2ccccc2)n1 | inhibition at 100 µM (Homo sapiens [1]): 25%
35 | 0.33 | CN(C)CCOc1nn(Cc2ccccc2)c2ccccc12 | 
36 | 1.08 | CN(C)CCCOc1cc(-c2ccccc2)n(Cc2ccccc2)n1 | Cmax [6]: 3.1 ng/mL; AUC (Rattus norvegicus [7]): 15.5 ng·h/mL; bioavailability [8]: 2%; IC50 (Homo sapiens [4]): 2.37 µM; EC50 [5]: 0.44 µM
37 | 0.56 | CN(C)CCCCCOc1nn(Cc2ccccc2)c2ccccc12 | 
38 | 1.28 | CN(C)CCCOc1cc(-c2ccccc2)n(-c2ccccc2)n1 | Cmax [13]: 1.4 ng/mL; AUC (Rattus norvegicus [11]): 3.3 ng·h/mL; bioavailability [14]: < 2%; IC50 (Homo sapiens [4]): 2.84 µM; EC50 [5]: 0.58 µM
39 | 1.49 | CN(C)CCCOc1cc(-c2ccccc2)[nH]n1 | inhibition at 100 µM (Homo sapiens [1]): 19%; EC50 [5]: 0.72 µM
40 | 0.84 | CN(C)CCCOc1nn(CCc2ccccc2)c2ccccc12 | 
41 | 0.93 | CN(C)CCCOc1cc(C(=O)N(C)C)n(Cc2ccccc2)n1 | inhibition at 100 µM (Homo sapiens [1]): 4%
42 | 1.17 | CN(C)CCCOc1[nH]ncc1-c1ccccc1 | IC50 (Homo sapiens [4]): 12 µM
